The values that follow come from ChEMBL document CHEMBL1795208 (J Med Chem, 2011).

One may read the IC50 as the concentration needed to halve the response being measured. Low values mean greater potency, high ones weaker potency.

Common to all, as to type: functional, cell-based
For one test, the system named is MCF7. Nature of the test: Antiproliferative activity against human MCF7 cells expressing estrogen receptor after 72 hrs by MTS/PMS assay. The following applies: MCF7, 72 h. Put shortly:
(§1)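 Cells kept in Advanced DMEM/F12 (1:1) with non-essential amino acids, 2 mM L-glutamine, penicillin, streptomycin and 10% FBS at 37 °C, 5% CO2. Seeded at 2000/well, attached overnight. Compound added in DMSO across a concentration range (1% DMSO final) for 72 h. Viable cells read by MTS/PMS and normalized to 1% DMSO controls (100%). IC50 taken from separate triplicate experiments.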

Test [1] can be described thus: Antiproliferative activity against human androgen-independent PC3MM2 cells after 72 hrs by MTS/PMS assay. The note with it: PC3MM2, 72 h. In outline:
as §1

The subject of a further test is SK-BR-3. In words: Antiproliferative activity against human SKBR3 cells expressing HER2 after 72 hrs by MTS/PMS assay. The following applies: SK-BR-3, 72 h. In outline: as §1
A short description of test [2]: Antiproliferative activity against human androgen-dependent LNCaP-LN3 cells after 72 hrs by MTS/PMS assay. The note with it: LNCaP-LN3, 72 h. In outline: as §1

SMILES strings stand for the structures.

Take `COc1cccc(-c2cc(C(=O)Nc3cc4cc(OC)c(OC(C)=O)c(C)c4oc3=O)ccc2OC)c1`: the 50% inhibitory concentration (IC50) in the test on MCF7 was determined as 1.5 µM; in test [1], 1.69 µM; with SK-BR-3, 5.72 µM; in test [2], 1.05 µM.
For the compound `COc1cccc(-c2cc(C(=O)Nc3cc4ccc(OC5CCC[C@@H](O)[C@H]5O)c(OC)c4oc3=O)ccc2OC)c1` (stereo partly specified), the IC50 came to 5.46 µM in the test with MCF7 and 7.44 µM with SK-BR-3.
Take `COc1cccc(-c2cc(C(=O)Nc3cc4ccc(O[C@@H]5OCC[C@@H](O)[C@H]5O)c(OC)c4oc3=O)ccc2OC)c1`: the 50% inhibitory concentration (IC50) in the test with MCF7 turned out to be 17.5 µM; in test [1], 10.7 µM; in the test with SK-BR-3, 1.46 µM; in test [2], 2.29 µM.
As to `COc1cccc(-c2cc(C(=O)Nc3cc4cc(OC)c(OC5CC(C)C[C@@H](O)[C@H]5O)c(C)c4oc3=O)ccc2OC)c1` (stereo partly specified), the IC50 in the test with MCF7 and in the test on SK-BR-3 was greater than 100 µM in each case.
`COc1cccc(-c2cc(C(=O)Nc3cc4ccc(OC5CCN(C)CC5)c(C)c4oc3=O)ccc2OC)c1`: the IC50 is 1.51 µM in the test with MCF7, 3.13 µM in test [1], 1.34 µM in the test with SK-BR-3 and 4.12 µM in test [2].
As to `COc1cc2cc(NC(=O)c3ccc(OC(C)=O)c(CC=C(C)C)c3)c(=O)oc2c(C)c1OC1CCN(C)CC1`, the IC50 stood at 0.58 µM with MCF7, 1.41 µM in test [1] and 0.42 µM with SK-BR-3.
`COc1cccc(-c2cc(C(=O)Nc3cc4ccc(O)c(C)c4oc3=O)ccc2OC)c1`: the IC50 in the test on MCF7 is 6.93 µM; in test [1] it was 5.36 µM; with SK-BR-3, 8.88 µM; in test [2] it was 3.21 µM.
With `Cc1c(OCCCN(C)C)ccc2cc(NC(=O)c3cc4ccccc4[nH]3)c(=O)oc12`, the half-maximal inhibitory concentration (IC50) in the test with MCF7 came out at 5.23 µM; in test [1], 13.7 µM; in the test on SK-BR-3, 1.13 µM.
With `CO[C@@H]1[C@@H](O)[C@@H](O)[C@H](Oc2ccc3cc(NC(=O)c4cc5ccccc5[nH]4)c(=O)oc3c2C)OC1(C)C`, the midpoint of inhibition in the test on SK-BR-3, the IC50, lay at 0.37 µM.
Compound `CO[C@@H]1[C@@H](O)[C@@H](O)[C@H](Oc2ccc3cc(NC(=O)c4ccc(O)c(CC=C(C)C)c4)c(=O)oc3c2C)OC1(C)C` returned a concentration for half-maximal inhibition (IC50) in the test on SK-BR-3 of 0.5 µM.
`CO[C@@H]1[C@@H](O)[C@@H](O)[C@H](Oc2ccc3cc(NC(=O)CCCCC(=O)Nc4cc5ccc(O[C@H]6OC(C)(C)[C@@H](OC)[C@H](O)[C@@H]6O)cc5oc4=O)c(=O)oc3c2C)OC1(C)C` came in with a half-maximal inhibitory concentration (IC50) in the test on SK-BR-3 of 2 µM.
As for `COc1cccc(-c2cc(C(=O)Nc3cc4cc(OC)c(OS(C)(=O)=O)c(C)c4oc3=O)ccc2OC)c1`, the IC50 (in the test with MCF7; in the test with SK-BR-3; in test [2]) was greater than 100 µM in each case.
In the case of `COc1cccc(-c2cc(C(=O)Nc3cc4ccc(O[C@@H]5C[C@H](O)CCO5)c(C)c4oc3=O)ccc2OC)c1`, the IC50 came out at 11.2 µM with MCF7, 9.28 µM in the test on SK-BR-3 and 8.56 µM in test [2].
Take `COc1cccc(-c2cc(C(=O)Nc3cc4ccc(OC5CC(C)C[C@@H](O)[C@H]5O)c(OC)c4oc3=O)ccc2OC)c1` (stereo partly specified): the half-inhibitory concentration (IC50) with MCF7 worked out at 8.52 µM; in the test with SK-BR-3 it was 6.38 µM.
In the test with SK-BR-3, `CO[C@H]1[C@H](OC(=O)c2ccc(C)[nH]2)[C@H](O)[C@@H](Oc2ccc3c(O)c(NC(=O)c4c[nH]c(C(=O)Nc5c(O)c6ccc(O[C@H]7OC(C)(C)[C@@H](OC)[C@H](OC(=O)c8ccc(C)[nH]8)[C@@H]7O)c(C)c6oc5=O)c4C)c(=O)oc3c2C)OC1(C)C` [COUMERMYCIN A1] displayed a concentration for half-maximal inhibition (IC50) of 70 µM.
With `COc1cccc(-c2cc(C(=O)Nc3cc4ccc(OS(C)(=O)=O)c(OC)c4oc3=O)ccc2OC)c1`, the concentration for half-maximal inhibition (IC50) was greater than 100 µM in the test with MCF7, greater than 100 µM in the test with SK-BR-3 and 0.87 µM in test [2].
Consider `CC(C)=CCc1cc(C(=O)Nc2cc3ccc(OCCCN(C)C)c(C)c3oc2=O)ccc1O`, for which the half-inhibitory concentration (IC50) in test [1] is 1.81 µM.
For `COc1c(OCCCN(C)C)ccc2cc(NC(=O)c3ccc(O)c(CC=C(C)C)c3)c(=O)oc12`, the IC50 is 3.26 µM in the test with MCF7, 9.24 µM in test [1] and 0.77 µM in the test with SK-BR-3.
With `COc1cccc(-c2cc(C(=O)Nc3cc4cc(OC)c(OS(=O)(=O)c5ccc(C)cc5)c(C)c4oc3=O)ccc2OC)c1`, the IC50 (in the test with MCF7; in test [1]; with SK-BR-3) was greater than 100 µM each time.
`COc1cccc(-c2cc(C(=O)Nc3cc4ccc(OS(=O)(=O)c5ccc(C)cc5)c(OC)c4oc3=O)ccc2OC)c1`: the concentration for half-maximal inhibition (IC50) in the test with MCF7 was greater than 100 µM; in the test on SK-BR-3, greater than 100 µM; in test [2], 0.11 µM.
Regarding `COc1cccc(-c2cc(C(=O)Nc3cc4ccc(O[C@H]5OCC[C@H]5O)c(C)c4oc3=O)ccc2OC)c1`, the values for the IC50 (with MCF7; with SK-BR-3; in test [2]) were greater than 100 µM, greater than 100 µM and 5.34 µM, respectively.
On to `COc1cccc(-c2cc(C(=O)Nc3cc4ccc(OC5CC(C)(C)C[C@@H](O)[C@H]5O)c(OC)c4oc3=O)ccc2OC)c1` (stereo partly specified), for which the results for the half-inhibitory concentration (IC50) in the test on MCF7 and with SK-BR-3 were 1.56 µM and 3.45 µM, respectively.
As to `COc1cccc(-c2cc(C(=O)Nc3cc4ccc(O[C@H]5C[C@H](O)CCO5)c(OC)c4oc3=O)ccc2OC)c1`, the IC50 was 95.8 µM in the test on MCF7, 8.75 µM with SK-BR-3 and 11.5 µM in test [2].
In the case of `COc1c(OCCCN(C)C)ccc2cc(NC(=O)c3ccc(OC(C)=O)c(CC=C(C)C)c3)c(=O)oc12`, the IC50 was 2.14 µM with MCF7, 4.59 µM in test [1] and 0.78 µM with SK-BR-3.
As for `COc1cccc(-c2cc(C(=O)Nc3cc4cc(OC)c(OC5CC(C)(C)C[C@@H](O)[C@H]5O)c(C)c4oc3=O)ccc2OC)c1` (stereo partly specified), the concentration for half-maximal inhibition (IC50) in the test on MCF7 and in the test with SK-BR-3 was greater than 100 µM each time.
With `COc1cc2cc(NC(=O)c3ccc(O)c(CC=C(C)C)c3)c(=O)oc2c(C)c1OCCCN(C)C`, the figures for the half-inhibitory concentration (IC50) (in the test with MCF7; in test [1]; with SK-BR-3) were 0.8 µM, 1.38 µM and 0.39 µM, respectively.
In the case of `CC(C)=CCc1cc(C(=O)Nc2cc3ccc(OC4CCN(C)CC4)c(C)c3oc2=O)ccc1O`, the IC50 in test [1] is 1.37 µM.
Regarding `COc1c(OC2CCN(C)CC2)ccc2cc(NC(=O)c3ccc(O)c(CC=C(C)C)c3)c(=O)oc12`, the IC50 in the test with MCF7 is 1.54 µM; in test [1], 3.53 µM; in the test with SK-BR-3, 0.92 µM.
With `COc1c(OC2CCN(C)CC2)ccc2cc(NC(=O)c3ccc(OC(C)=O)c(CC=C(C)C)c3)c(=O)oc12`, the half-maximal inhibitory concentration (IC50) with MCF7 is 1.64 µM; in test [1] it was 3.98 µM; in the test on SK-BR-3 it was 1.07 µM.
Turning to `COc1cccc(-c2cc(C(=O)Nc3cc4ccc(OC5OC(C)(C)[C@H](OC)[C@@H](O)[C@H]5O)c(C)c4oc3=O)ccc2OC)c1` (stereo partly specified), the values for the IC50 with MCF7 and in the test on SK-BR-3 were 18.7 µM and 7.5 µM, respectively.
On to `CO[C@@H]1[C@@H](OC(N)=O)[C@@H](O)[C@H](Oc2ccc3cc(NC(=O)c4ccc(O)c(CC=C(C)C)c4)c(=O)oc3c2C)OC1(C)C`, for which the half-inhibitory concentration (IC50) in the test on SK-BR-3 turned out to be 7.5 µM.
In the case of `CC(=O)Oc1ccc(C(=O)Nc2cc3ccc(OC4CCN(C)CC4)c(C)c3oc2=O)cc1CC=C(C)C`, inhibition in test [1] was half-maximal at 2.12 µM (IC50).
On to `COc1cccc(-c2cc(C(=O)Nc3cc4ccc(OCC(O)CO)c(C)c4oc3=O)ccc2OC)c1` (stereo unspecified), for which the IC50 is greater than 50 µM in the test on MCF7, 0.19 µM in test [1] and greater than 50 µM with SK-BR-3.
Compound `CC(=O)Oc1ccc(C(=O)Nc2cc3ccc(OCCCN(C)C)c(C)c3oc2=O)cc1CC=C(C)C` came in with a half-inhibitory concentration (IC50) in test [1] of 1.42 µM.
Consider `COc1cccc(-c2cc(C(=O)Nc3cc4cc(OC)c(OC5CCC[C@@H](O)[C@H]5O)c(C)c4oc3=O)ccc2OC)c1` (stereo partly specified), for which the concentration for half-maximal inhibition (IC50) in the test on MCF7 was 10.1 µM; in the test on SK-BR-3, 8.18 µM.
Take `COc1cccc(-c2cc(C(=O)Nc3cc4cc(OC)c(OCC(O)CO)c(C)c4oc3=O)ccc2OC)c1` (stereo unspecified): the results for the half-maximal inhibitory concentration (IC50) in the test with MCF7 and in the test on SK-BR-3 were 20.5 µM and 19.4 µM, respectively.
